Source: PubChem BioAssay (The Scripps Research Institute Molecular Screening Center)
OXTR agonist: activates the human oxytocin receptor | P30559 | CHO-OTR cells, Fluo-8 calcium fluorescence; normalized: DMSO 0%, oxytocin 100% | activation, % at 3 µM | 0.32% of 320,000 active;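 active = activation above the mean of all tested compounds plus 3 SD, cutoff set per screening run, cut at about 20% in these data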;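 note: peak over basal fluorescence ratio from a 100 s FLIPR kinetic read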
Target sequence (P30559 whole entry, looked up): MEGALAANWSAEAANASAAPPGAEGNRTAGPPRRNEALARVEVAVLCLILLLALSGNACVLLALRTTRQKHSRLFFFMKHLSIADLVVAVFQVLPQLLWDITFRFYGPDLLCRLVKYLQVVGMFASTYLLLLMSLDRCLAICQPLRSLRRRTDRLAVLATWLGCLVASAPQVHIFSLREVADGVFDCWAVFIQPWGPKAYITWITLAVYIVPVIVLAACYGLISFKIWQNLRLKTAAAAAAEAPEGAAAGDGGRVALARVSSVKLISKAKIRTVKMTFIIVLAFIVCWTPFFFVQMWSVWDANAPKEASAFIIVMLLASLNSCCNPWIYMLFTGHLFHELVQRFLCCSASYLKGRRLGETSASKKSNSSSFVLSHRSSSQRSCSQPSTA
TRPN1 ag: agonists of zebrafish TRPN1 channel. HEK293 zebrafish TRPN1-YFP, Fluo-8 calcium fluorescence; 100% = response to 87 µM carbachol. activation, % at 3 µM. 0.18% of 220,000 active;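 active = activation above its plate's cutoff, the mean activation of test wells on that plate plus 3 SD, cut at about 19% in these data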;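 note: 0% = DMSO alone and 100% = 87 µM carbachol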
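Control set: carbachol 87 µM as high control, DMSO as low control; system: HEK293 stable line with zebrafish TRPN1-YFP; read-out: % activation versus carbachol response; detection: intracellular calcium fluorescence with Fluo-8; doses: single test compound dose, 3 µM nominal, 0.3% DMSO; schedule: dye 1 h 37 °C plus 30 min RT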
V1R ag counter: activates human V1a receptor in oxytocin agonist counter-screen | 0.25% of 320,000 active | activation, % at 3 µM | P37288 | CHO-V1R cells, Fluo-8 calcium fluorescence, agonist mode; 0% DMSO, 100% 3 nM vasopressin;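 active = activation above the mean activation of all tested compounds plus 3 SD, per screening run, cut at about 20% in these data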;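 note: signal is peak over basal fluorescence ratio across a 100 second FLIPR read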
OXTR potentiator: potentiates the human oxytocin receptor response | activation, % at 3 µM | P30559 | CHO-OTR cells, Fluo-8 calcium fluorescence, potentiator mode; 0% = oxytocin EC15, 100% = EC100 | 0.061% of 320,000 active;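 active = activation above that plate's cutoff, the mean activation of tested compounds plus 3 SD, cut at about 6.6% in these data, passing the limit was not always enough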;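 note: 100% uses oxytocin at 75 nM as the full agonist control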
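Material: CHO-OTR cells, human receptor; compound dosing: single dose, 3.0 µM nominal final compound concentration; schedule: 6 min compound pre-incubation at room temperature, 100 s kinetic read; measured by: kinetic Fluo-8 calcium fluorescence; read-out basis: % activation vs EC15 and EC100 oxytocin; controls: EC15 oxytocin alone as 0%, 75 nM oxytocin as 100%; replicates: singlicate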
TRPML3 ag: agonists of human TRPML3 channel; activation, % at 3 µM; Q8TDD5; 0.29% of 220,000 active; HEK293 TRPML3-YFP, Fluo-8 calcium fluorescence; 100% = the carbachol control signal;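 active = activation above its plate's cutoff, the mean activation of the plate's test wells plus 3 SD, cut at about 12% in these data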;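 note: 0% = DMSO only wells and 100% = carbachol wells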
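Test system – HEK293 line with stable expression of human TRPML3-YFP channel · Control set – carbachol 87 µM final as high control (100%), DMSO as low control (0%) · Signal – Fluo-8 calcium dye fluorescence, ex 470-495, em 515-575 nm · Incubation – 1-h 37 °C dye load, 5-s basal, 120-s post-compound reads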
TRPN1 counter: activates zebrafish TRPN1, counter-screen for TRPML3 agonists. shares compounds with TRPML3 ag. HEK293 zebrafish TRPN1-YFP, Fluo-8 calcium fluorescence; scaled: carbachol wells 100%, DMSO wells 0%. activation, % at 3 µM. 10% of 310 active. AID 1525;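 active = mean activation over replicates above a set limit taken from the earlier TRPN1 channel primary screen, cut at about 19% in these data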;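 note: 100% = carbachol and 0% = 0.3% DMSO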
TRPML3 ag conf: human TRPML3 agonism, confirmation; 80% of 310 active; HEK293 TRPML3-YFP, Fluo-8 calcium fluorescence; 100% set by carbachol, 0% by DMSO; activation, % at 3 µM; shares compounds with TRPML3 ag;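 active = activation above a set limit derived from the earlier primary screen, cut at about 12% in these data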
* marks the source's active call; other numbers are inactive results; . = no result given. Only some compounds are listed: those with a hit (about 0.59% of all), similar ones and a draw of the others.

SMILES	OXTR agonist	TRPN1 ag	V1R ag counter	OXTR potentiator	TRPML3 ag	others
COC(=O)c1ccc(/C=C(\C#N)c2nc3ccccc3s2)cc1	30*	14	24*	-9	14*	TRPN1 counter=1;TRPML3 ag conf=1
CC(=O)Nc1ccc(OCC(O)Cn2c3ccccc3c3ccccc32)cc1 (centres undefined)	17	8	20	-16	3
Cc1nn(C(C)(C)C)c(OC(=O)C2CCCC2)c1S(=O)(=O)c1ccccc1	.	0	.	.	16*	TRPN1 counter=-1;TRPML3 ag conf=23*
COc1ccc(C(=O)NNC(=S)NC(=O)c2ccco2)cc1	18	1	19	-12	7
CCCC(=O)c1ccc(N2CCN(C(=O)c3ccccc3)CC2)c(F)c1	10	5	8	-21	3
CN(C(=O)c1cccc(NC(=O)Cc2ccc([N+](=O)[O-])cc2)c1)C1CCCC1	6	.	6	-7	.
Cc1ccccc1S(=O)(=O)c1c(C)cc(C)n(C(C)C)c1=O	-2	-2	-3	4	30*	TRPN1 counter=-3;TRPML3 ag conf=35*
O=S(=O)(NCCNc1ncc(C(F)(F)F)cc1Cl)C(F)(F)F	11	15	10	-10	14*	TRPN1 counter=21*;TRPML3 ag conf=9
O=C(C1Cc2ccccc2CN1S(=O)(=O)c1cccs1)N1CCCCC1 (centres undefined)	-1	-1	0	-7	15*	TRPN1 counter=0;TRPML3 ag conf=52*
Cc1ccc2c(C)c(C(=O)Nc3ccc(S(=O)(=O)Nc4onc(C)c4C)cc3)oc2c1	0	.	0	-3	.
CN1C(=O)c2cccc3c(Cl)ccc(c23)C1=O	-2	1	0	-1	1
Oc1c(Cl)cc(Cl)cc1Sc1cc(Cl)cc(Cl)c1O	17	16	9	-11	13*	TRPN1 counter=29*;TRPML3 ag conf=13*
Cc1ccc(S(=O)(=O)N(C)c2ccc(C)c([N+](=O)[O-])c2)cc1	-1	-2	-1	-5	69*	TRPN1 counter=-1;TRPML3 ag conf=72*
CCC[C@@H]1C[C@@H](C(=O)NC(C(C)Cl)[C@H]2O[C@H](SC)[C@H](O)[C@@H](O)[C@H]2O)N(C)C1 (some centres undefined)	0	.	0	6	.
COc1ccc(CC(=O)NC(=S)Nc2ccc(S(N)(=O)=O)cc2)cc1	25*	9	24*	-13	7
COc1ccccc1C1(CC(=O)N2CCCCC2)CCOC(C(C)C)C1 (centres undefined)	-2	0	-2	-3	14*	TRPN1 counter=-1;TRPML3 ag conf=11
COc1ccc(N(C)S(=O)(=O)c2ccc3c(c2)NC(=O)CC(=O)N3)c(OC)c1	1	.	0	-3	.
Cc1ccc(C)c(S(=O)(=O)N2CCCC2CNC(=O)C(=O)NCC2CCCO2)c1 (centres undefined)	-1	.	-1	3	.
Cc1ccc(NC2=NCC(=O)N2CCc2ccccc2)cc1C	0	-2	1	-8	-1
COc1ccc(C(=O)NC(=S)NNC(=O)c2c(-c3ccccc3)noc2C)cc1OC	21*	19	29*	-17	19*	TRPN1 counter=18;TRPML3 ag conf=24*
C/C(=N\NC(=O)CNC(=O)c1ccccc1Br)c1ccco1	0	.	2	-9	.
COC(=O)c1c(NC(=O)COC(=O)[C@@H](NS(=O)(=O)c2ccc(C)cc2)C(C)C)sc2c1CCC2	-3	0	-1	-10	29*	TRPN1 counter=-1;TRPML3 ag conf=50*
CCN(C1CCCCC1)S(=O)(=O)c1cc(C)ccc1OC	-2	-1	-1	-11	22*	TRPN1 counter=-2;TRPML3 ag conf=35*
CC(=O)Nc1ccc(NC(=O)CSc2ccc3nnc(-c4ccccn4)n3n2)cc1	0	.	1	-2	.
O/C(=C\c1nc2ccccc2[nH]1)c1cccs1	-1	.	0	-6	.
CC1CCCCC1NC(=O)CN1C(=O)CSc2cc(S(=O)(=O)N3CCCCCC3)ccc21 (centres undefined)	-3	-1	-2	-10	33*	TRPN1 counter=-1;TRPML3 ag conf=8
CC(C#N)(NC(=O)CN1CCN(S(=O)(=O)c2ccccc2Cl)CC1)C1CC1 (centres undefined)	2	.	1	-2	.
COc1ccc(S(=O)(=O)NNC(N)=S)cc1	0	2	-1	-6	0
